Assay results from ChEMBL document CHEMBL3616466, “Pyrazolo[3,4-h]quinolines promising photosensitizing agents in the treatment of cancer” (Eur J Med Chem, 2015).

Tests used:
Type in all cases: functional
[1] = system: Jurkat; experiment: Photocytotoxicity against human Jurkat cells assessed as growth inhibition at 2.5 J/cm'2 irradiation for 30 mins followed by drug treated for 72 hrs by MTT assay; conditions: light or radiation study
In short: (§1)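 Cells seeded at 5 × 10³ per well and pre-incubated 24 h. Drug dilutions in HBSS (pH 7.2, from DMSO stock) added for 30 min at 37 °C, then UV-A irradiation at the stated dose. Drug solution then replaced with culture medium and plates incubated 72 h. Viability by MTT; GI50 from concentration series.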

[2] = system: Jurkat; experiment: Photocytotoxicity against human Jurkat cells assessed as growth inhibition at 1.25 J/cm'2 irradiation for 30 mins followed by drug treated for 72 hrs by MTT assay; conditions: light or radiation study; in short: as §1
[3] = system: HL-60; experiment: Photocytotoxicity against human HL60 cells assessed as growth inhibition at 2.5 J/cm'2 irradiation for 30 mins followed by drug treated for 72 hrs by MTT assay; conditions: HL-60, light or radiation study; in short: as §1
[4] = system: HL-60; experiment: Photocytotoxicity against human HL60 cells assessed as growth inhibition at 1.25 J/cm'2 irradiation for 30 mins followed by drug treated for 72 hrs by MTT assay; conditions: HL-60, light or radiation study; in short: as §1
[5] = system: MCF7; experiment: Photocytotoxicity against human MCF7 cells assessed as growth inhibition at 3.75 J/cm'2 irradiation for 30 mins followed by drug treated for 72 hrs by MTT assay; conditions: MCF7, light or radiation study; in short: as §1
[6] = system: MCF7; experiment: Photocytotoxicity against human MCF7 cells assessed as growth inhibition at 2.5 J/cm'2 irradiation for 30 mins followed by drug treated for 72 hrs by MTT assay; conditions: MCF7, light or radiation study; in short: as §1
[7] = system: A549; experiment: Photocytotoxicity against human A549 cells assessed as growth inhibition at 3.75 J/cm'2 irradiation for 30 mins followed by drug treated for 72 hrs by MTT assay; conditions: A549, light or radiation study; in short: as §1
[8] = system: A549; experiment: Photocytotoxicity against human A549 cells assessed as growth inhibition at 2.5 J/cm'2 irradiation for 30 mins followed by drug treated for 72 hrs by MTT assay; conditions: A549, light or radiation study; in short: as §1
[9] = system: LoVo; experiment: Photocytotoxicity against human LoVo cells assessed as growth inhibition at 3.75 J/cm'2 irradiation for 30 mins followed by drug treated for 72 hrs by MTT assay; conditions: light or radiation study; in short: as §1
[10] = system: LoVo; experiment: Photocytotoxicity against human LoVo cells assessed as growth inhibition at 2.5 J/cm'2 irradiation for 30 mins followed by drug treated for 72 hrs by MTT assay; conditions: light or radiation study; in short: as §1
[11] = system: Jurkat; experiment: Cytotoxicity against human Jurkat cells assessed as growth inhibition after 72 hrs by MTT assay
[12] = system: HL-60; experiment: Cytotoxicity against human HL60 cells assessed as growth inhibition after 72 hrs by MTT assay; conditions: HL-60, 72 h
[13] = system: A549; experiment: Cytotoxicity against human A549 cells assessed as growth inhibition after 72 hrs by MTT assay; conditions: A549, 72 h
In short: (§2)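 Cells (5 × 10³ per well) pre-incubated 24 h at 37 °C, 5% CO₂, then exposed in the dark to serial concentrations diluted from DMSO stock into complete medium for 72 h at 37 °C. Viability read by MTT; GI50 derived. LoVo in Ham's F-12, MCF-7 and A-549 in DMEM, all with 10% FBS and penicillin/streptomycin.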

[14] = system: MCF7; experiment: Cytotoxicity against human MCF7 cells assessed as growth inhibition after 72 hrs by MTT assay; conditions: MCF7, 72 h; in short: as §2
[15] = system: LoVo; experiment: Cytotoxicity against human LoVo cells assessed as growth inhibition after 72 hrs by MTT assay; in short: as §2

SMILES	GI50 [1]	GI50 [2]	GI50 [3]	GI50 [4]	GI50 [5]	GI50 [6]	GI50 [7]	GI50 [8]	GI50 [9]	GI50 [10]	GI50 [11]	GI50 [12]	GI50 [13]	GI50 [14]	GI50 [15]
COc1nc2c(cc1S(=O)(=O)c1ccccc1)CCc1c-2cnn1Cc1ccccc1	1.4 µM	2.48 µM	1.3 µM	3.83 µM	3.05 µM	4 µM	5.74 µM	10.4 µM	1.41 µM	5.32 µM	8.43 µM	6.1 µM	> 20 µM	> 20 µM	> 20 µM
O=c1[nH]c2c(cc1S(=O)(=O)c1ccccc1)CCc1c-2cnn1-c1ccc(Cl)cc1											> 20 µM	> 20 µM	6.25 µM	11.2 µM	> 20 µM
COc1nc2c(cc1S(=O)(=O)c1ccccc1)CCc1c-2cnn1-c1ccccc1	0.71 µM	3.65 µM	0.79 µM	2.83 µM	1.84 µM	2.47 µM	2.89 µM	7.56 µM	1.1 µM	3.14 µM	12.1 µM	> 20 µM	> 20 µM	> 20 µM	> 20 µM
COc1ccc(-n2ncc3c2CCc2cc(S(=O)(=O)c4ccccc4)c(=O)[nH]c2-3)cc1											> 20 µM	> 20 µM	4.04 µM	8.54 µM	> 20 µM
COc1nc2c(ccc3c2cnn3-c2ccc(Cl)cc2)cc1S(=O)(=O)c1ccccc1	0.96 µM	4.23 µM	1.2 µM	2.16 µM	3.23 µM	5.36 µM	0.75 µM	3.09 µM	0.71 µM	1.43 µM	> 20 µM	> 20 µM	4.6 µM	7.51 µM	> 20 µM
COc1nc2c(cc1S(=O)(=O)c1ccccc1)CCc1c-2cnn1-c1ccccc1Cl	0.9 µM	1.93 µM	0.81 µM	3.78 µM	1.59 µM	3.13 µM	4.8 µM	14.3 µM	1.78 µM	5.73 µM	9.8 µM	7.17 µM	> 20 µM	> 20 µM	> 20 µM
COc1nc2c(cc1S(=O)(=O)c1ccccc1)CCc1c-2cnn1-c1cccc(Cl)c1	1.34 µM	1.95 µM	0.53 µM	3.42 µM	2.52 µM	5.15 µM	6.61 µM	13.3 µM	2.99 µM	9.84 µM	13.2 µM	> 20 µM	> 20 µM	> 20 µM	> 20 µM
COc1ccc(-n2ncc3c4nc(OC)c(S(=O)(=O)c5ccccc5)cc4ccc32)cc1	0.54 µM	1.5 µM	0.76 µM	0.99 µM	0.59 µM	1.23 µM	0.09 µM	0.35 µM	0.16 µM	0.42 µM	> 20 µM	> 20 µM	> 20 µM	16.2 µM	> 20 µM
